Data set [1] can be described thus: Selectivity index, ratio of CC50 for African green monkey Vero-B cells infected with Yellow fever virus assessed as inhibition of cell growth to EC50 for Yellow fever virus infected in Vero-B cells assessed as inhibition of virus-induced cytopathogenic effect incubated for 7 days by methylene blue staining based visual analysis. The class given is toxicity. To be noted: read-out: Ratio CC50/EC50.

Data set [2] can be described thus: Selectivity index, ratio of CC50 for African green monkey Vero-B cells infected with Dengue virus serotype 2 assessed as inhibition of cell growth to EC50 for Dengue Virus serotype 2 infected in Vero-B cells assessed as inhibition of virus-induced cytopathogenic effect incubated for 7 days by methylene blue staining based visual analysis. It is filed as toxicity. The note with it: read-out: Ratio CC50/EC50.

Another data set deals with Yellow fever virus. Description: Antiviral activity against Yellow fever virus infected in Vero-B cells assessed as inhibition of virus-induced cytopathogenic effect after 7 days by methylene blue staining based visual analysis. It is filed as functional, organism-based. To be noted: 168 h. In outline:
(§1)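 Yellow fever virus was tested in Vero-B cells of the ATCC CCL-81 line. EC50 is the concentration giving 50% inhibition of virus-induced CPE. CC50 is the concentration giving 50% inhibition of cell growth. The original μg/mL data were converted to μM.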

The next data set deals with dengue virus type 2. The data set is described as follows: Antiviral activity against Dengue virus serotype 2 infected in Vero-B cells assessed as inhibition of virus-induced cytopathogenic effect after 7 days by methylene blue staining based visual analysis. It is filed as functional, organism-based. To be noted: 168 h. The gist of the method: (§2)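 Dengue virus serotype 2 was tested in green monkey kidney Vero-B cells from the ECACC line. EC50 is the concentration that inhibits virus-induced CPE by 50%. CC50 is the concentration that inhibits cell growth by 50%. Values were first obtained in μg/mL and then recalculated to μM.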

Data set [3] in a line: Cytotoxicity against African green monkey Vero-B cells infected with Dengue virus serotype 2 assessed as inhibition of cell growth after 7 days by methylene blue staining based visual analysis. The note with it: chlorocebus aethiops, time 7 day. The gist of the method:
as §2

A short description of data set [4]: Cytotoxicity against African green monkey Vero-B cells infected with Yellow fever virus assessed as inhibition of cell growth after 7 days by methylene blue staining based visual analysis. To be noted: chlorocebus aethiops, time 7 day. The gist of the method:
as §1

The values that follow come from ChEMBL document CHEMBL4715720, “Synthetic strategy and antiviral evaluation of diamide containing heterocycles targeting dengue and yellow fever virus” (Eur J Med Chem, 2016).

A value given as a limit tells only on which side of the number the result lay.

Regarding `Cc1ccc(NC(=O)c2nccnc2C(=O)Nc2ccccc2-c2cc(C)n[nH]2)cc1`, the selectivity ratio at 168 h in data set [1] was above 34.

With `Cc1ccc(NC(=O)c2nccnc2C(=O)Nc2ccc(C)cc2-c2cc(C)n[nH]2)cc1`, the selectivity ratio at 168 h in data set [2] is above 235.

For `O=C(NCc1ccccc1-c1ccsc1)c1ccccc1C(=O)Nc1ccc(F)cc1`, the selectivity ratio at 168 h worked out at 53 in data set [1] and 17 in data set [2]. The concentration for a half-maximal effect (EC50) worked out at 1400 nM in the data set with Yellow fever virus and 3000 nM in the data set on dengue virus type 2. In addition, the CC50 at 168 h in data set [3] came out at 50 µM; in data set [4] it was 75 µM.

`Cc1ccc(NC(=O)c2nccnc2C(=O)Nc2ccc(F)cc2)c(-c2cccs2)c1`: the selectivity ratio at 168 h in data set [1] was 5.

On to `Cc1ccc(NC(=O)c2ccccc2C(=O)Nc2ccc(C)cc2-c2ccsc2)cc1`, for which, in data set [2], the selectivity ratio at 168 h was 41.

`Cc1ccc(NC(=O)c2nccnc2C(=O)Nc2ccc(C)cc2-c2ccsc2)cc1`: the selectivity ratio at 168 h in data set [2] is above 29.

With `Cc1ccc(NC(=O)c2nccnc2C(=O)Nc2ccc(C)cc2-c2cccs2)cc1`, in data set [2], the selectivity ratio at 168 h is above 235.

With `Cc1ccc(NC(=O)c2ccccc2C(=O)Nc2ccc(F)cc2)c(-c2cc(C)n[nH]2)c1`, the selectivity ratio at 168 h in data set [2] was above 235.
